Reference: ChEMBL document CHEMBL5236549, “Discovery of 2-Sulfinyl-Diazabicyclooctane Derivatives, Potential Oral β-Lactamase Inhibitors for Infections Caused by Serine β-Lactamase-Producing Enterobacterales” (J Med Chem, 2021)

Legend:
Klebsiella pneumoniae [1] = experiment: Antibacterial activity against Klebsiella pneumoniae ATCC SR201218 assessed as reduction in bacterial growth by measuring minimum […] concentration incubated for 16 to 24 hrs by CLSI based two-fold serial dilution method; format: functional; details: time 16-24 hrs
In short: (§1)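 MPC₁ by broth microdilution: twofold serial dilutions of inhibitor in cation-adjusted Mueller Hinton broth containing ceftibuten at 1 μg/mL. Inoculum about 5 × 10⁴ cfu/well final, set from OD625. Incubation at 35 °C for 16−20 h. […] N = 1.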

[2] = Half life in mouse at 10 mg/kg,iv by LC/MS/MS analysis; format: ADME, organism-based; details: in vivo
In short: (§2)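 After iv dosing, T1/2 taken as ln 2/kel, with kel from the slope of the log concentration–time profile. Plasma levels measured by LC/MS/MS with an external standard.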

Klebsiella pneumoniae [3] = experiment: Antibacterial activity against Klebsiella pneumoniae SR09635 assessed as reduction in bacterial growth by measuring minimum […] concentration incubated for 16 to 20 hrs by CLSI based two-fold serial dilution method; details: time 16-20 hrs
Klebsiella pneumoniae [4] = experiment: Antibacterial activity against Klebsiella pneumoniae SR09603 assessed as inhibition of bacterial growth incubated for 16 to 20 hrs by CLSI based two-fold serial dilution method
[5] = Stability in rat serum assessed as compound remaining at 5 micromol/L incubated for 30 mins by LC-MS/MS analysis; format: ADME, cell-free; details: dose 5 µmol/L, read-out: Stability
In short: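 Pooled rat serum incubated with 5 μmol/L compound for 30 min at 37 °C, in duplicate; aliquot mixed with methanol, centrifuged, supernatant analysed by LC/MS/MS for % remaining.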

[6] = Total clearance in rat at 1 mg/kg,iv by LC/MS/MS analysis; format: ADME, organism-based; details: in vivo
In short: (§3)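 Intravenous dosing (mouse 10, rat 1, dog 5, monkey 5 mg/kg); plasma quantified by LC/MS/MS after methanol precipitation with external standard; AUC by linear trapezoidal approximation; CLtot = dose/AUC.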

Enterobacter cloacae [7] = experiment: Antibacterial activity against Enterobacter cloacae SR200030 assessed as inhibition of bacterial growth incubated for 16 to 24 hrs by CLSI based two-fold serial dilution method; format: functional; details: time 16-24 hrs
In short: (§4)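 CLSI broth microdilution in cation-adjusted Mueller Hinton broth, twofold serial dilutions, about 5 × 10⁴ cfu/well from OD625, 35 °C for 16−20 h. MIC is the lowest concentration with no visible growth.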

[8] = Half life in rat at 1 mg/kg,iv by LC/MS/MS analysis; format: ADME, organism-based; details: in vivo; in short: as §2
Klebsiella pneumoniae [9] = experiment: Antibacterial activity against Klebsiella pneumoniae SR201325 assessed as inhibition of bacterial growth incubated for 16 to 20 hrs by CLSI based two-fold serial dilution method
Enterobacter cloacae [10] = experiment: Antibacterial activity against Enterobacter cloacae SR36276 assessed as inhibition of bacterial growth incubated for 16 to 20 hrs by CLSI based two-fold serial dilution method
[11] = Half life in monkey at 5 mg/kg,iv by LC/MS/MS analysis; format: ADME, organism-based, Macaca mulatta; details: rhesus monkey, in vivo; in short: as §2
[12] = Total clearance in mouse at 10 mg/kg,iv by LC/MS/MS analysis; format: ADME, organism-based; details: in vivo; in short: as §3
Klebsiella pneumoniae [13] = experiment: Antibacterial activity against Klebsiella pneumoniae SR200487 assessed as inhibition of bacterial growth incubated for 16 to 24 hrs by CLSI based two-fold serial dilution method; format: functional; details: time 16-24 hrs; in short: as §4
[14] = Inhibition of bacterial beta-lactamase OXA-48 using nitrocefin as substrate incubated for 20 mins; design: species or system Bacteria
In short: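 Nitrocefin hydrolysis read by absorbance. Enzyme titrated to give about 0.2 absorbance change over the no-enzyme control. Enzyme added to nitrocefin (final 50 μg/mL) plus inhibitor, no preincubation, read after 20 min at 35 °C. IC50 is 50% reduction of hydrolysis. N = 1.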

[15] = AUC in dog at 5 mg/kg,iv by LC/MS/MS analysis; format: ADME, organism-based, Canis lupus familiaris; design: dose 5 mg/kg, route iv; details: in vivo
In short: (§5)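 Plasma of the parent acid measured by LC/MS/MS (methanol precipitation, positive ESI, external standard); oral values follow prodrug dosing (rat fed, dog and monkey fasted). AUC from 0 h to last time point by linear trapezoid; F from oral AUC versus iv AUC of the parent. N = 2 (rat, dog), N = 3 (monkey, mouse).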

Klebsiella pneumoniae [16] = experiment: Antibacterial activity against Klebsiella pneumoniae ATCC BAA1705 assessed as inhibition of bacterial growth incubated for 16 to 20 hrs by CLSI based two-fold serial dilution method
Escherichia coli [17] = experiment: Antibacterial activity against Escherichia coli ATCC SR34100 assessed as inhibition of bacterial growth incubated for 16 to 20 hrs by CLSI based two-fold serial dilution method
Klebsiella pneumoniae [18] = experiment: Antibacterial activity against Klebsiella pneumoniae SR100758 assessed as inhibition of bacterial growth incubated for 16 to 24 hrs by CLSI based two-fold serial dilution method; format: functional; details: time 16-24 hrs; in short: as §4
[19] = Inhibition of bacterial beta-lactamase CTX-M-15 using nitrocefin as substrate incubated for 20 mins; design: species or system Bacteria
[20] = AUC in mouse at 10 mg/kg,iv by LC/MS/MS analysis; format: ADME, organism-based; design: dose 10 mg/kg, route iv; details: in vivo; in short: as §5
Klebsiella pneumoniae [21] = experiment: Antibacterial activity against Klebsiella pneumoniae SR09603 assessed as reduction in bacterial growth by measuring minimum […] concentration incubated for 16 to 20 hrs by CLSI based two-fold serial dilution method; details: time 16-20 hrs
[22] = AUC in rat at 1 mg/kg,iv by LC/MS/MS analysis; format: ADME, organism-based; design: dose 1 mg/kg, route iv; details: in vivo; in short: as §5
Enterobacter cloacae [23] = experiment: Antibacterial activity against Enterobacter cloacae SR100108 assessed as reduction in bacterial growth by measuring minimum […] concentration incubated for 16 to 20 hrs by CLSI based two-fold serial dilution method; details: time 16-20 hrs
Enterobacter cloacae [24] = experiment: Antibacterial activity against Enterobacter cloacae SR36276 assessed as reduction in bacterial growth by measuring minimum […] concentration incubated for 16 to 20 hrs by CLSI based two-fold serial dilution method; details: time 16-20 hrs
[25] = Half life in dog at 5 mg/kg,iv by LC/MS/MS analysis; format: ADME, organism-based, Canis lupus familiaris; details: in vivo; in short: as §2
Escherichia coli [26] = experiment: Antibacterial activity against Escherichia coli ATCC SR34100 assessed as reduction in bacterial growth by measuring minimum […] concentration incubated for 16 to 24 hrs by CLSI based two-fold serial dilution method; format: functional; details: time 16-24 hrs; in short: as §1
[27] = Stability of the compound in phosphate buffer at pH 7.0 assessed as parent compound remaining at 40 degreeC measured after 16 hrs; format: physicochemical; details: read-out: Stability
In short: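 Compound held in pH 7.0 phosphate buffer at 40 °C for 16 h; amount remaining reported as %.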

Klebsiella pneumoniae [28] = experiment: Antibacterial activity against Klebsiella pneumoniae ATCC BAA1705 assessed as reduction in bacterial growth by measuring minimum potentiating concentration incubated for 16 to 20 hrs by CLSI based two-fold serial dilution method; details: time 16-20 hrs
[29] = Total clearance in rat by LC-MS/MS analysis; format: ADME; details: in vivo

**Q.** For `C[S@@+]([O-])[C@@H]1CC[C@@H]2CN1C(=O)N2O[C@H](F)C(=O)[O-].[Na+]`, which MPC (Klebsiella pneumoniae [1]) is on record?
**A.** 2 µg/mL

**Q.** And the half-life [2]?
**A.** 24 min

**Q.** What about the MPC (Klebsiella pneumoniae [3]) of the same molecule?
**A.** 2 µg/mL

**Q.** What about the MIC (Klebsiella pneumoniae [4]) of the same molecule?
**A.** 32 µg/mL

**Q.** What about the remaining at 0.5 h, 5 µM [5] of the same molecule?
**A.** 85%

**Q.** What about the clearance [6] of the same molecule?
**A.** 27 mL/min/kg

**Q.** What about the MIC (Enterobacter cloacae [7]) of the same molecule?
**A.** > 32 µg/mL

**Q.** And the half-life [8]?
**A.** 12 min

**Q.** And the MIC (Klebsiella pneumoniae [9])?
**A.** > 32 µg/mL

**Q.** What about the MIC (Enterobacter cloacae [10]) of the same molecule?
**A.** > 32 µg/mL

**Q.** What about the half-life [11] of the same molecule?
**A.** 30 min

**Q.** And the clearance [12]?
**A.** 34.7 mL/min/kg

**Q.** What about the MIC (Klebsiella pneumoniae [13]) of the same molecule?
**A.** > 32 µg/mL

**Q.** And the IC50 [14]?
**A.** 443 nM

**Q.** What about the AUC [15] of the same molecule?
**A.** 19400 ng·h/mL

**Q.** What about the MIC (Klebsiella pneumoniae [16]) of the same molecule?
**A.** 32 µg/mL

**Q.** What about the MIC (Escherichia coli [17]) of the same molecule?
**A.** 32 µg/mL

**Q.** What about the MIC (Klebsiella pneumoniae [18]) of the same molecule?
**A.** > 32 µg/mL

**Q.** And the IC50 [19]?
**A.** 12 nM

**Q.** What about the AUC [20] of the same molecule?
**A.** 4920 ng·h/mL

**Q.** And the MPC (Klebsiella pneumoniae [21])?
**A.** 0.125 µg/mL

**Q.** And the AUC [22]?
**A.** 620 ng·h/mL

**Q.** What about the MPC (Enterobacter cloacae [23]) of the same molecule?
**A.** 1 µg/mL

**Q.** And the MPC (Enterobacter cloacae [24])?
**A.** 2 µg/mL

**Q.** And the half-life [25]?
**A.** 54 min

**Q.** And the MPC (Escherichia coli [26])?
**A.** 0.125 µg/mL

**Q.** What about the remaining at 16 h [27] of the same molecule?
**A.** 95%

**Q.** And the MPC (Klebsiella pneumoniae [28])?
**A.** 0.063 µg/mL

**Q.** And the clearance [29]?
**A.** 27 mL/min/kg
